Data published in paper PMC6172447 (iScience, 2018).

What was measured:
AMPK = assay: KinaseProfiler radiometric assay, AMPK; assay type: biochemical, human; details: selectivity profiling, 40 nM ULK-101 or 15 nM ULK-100
[1] = test system: nutrient-starved murine embryonic fibroblasts; details: 1 μM, ref Petherick et al., 2015; cited from earlier work
ULK1 = details: ref Egan et al., 2015; cited from earlier work
[2] = test system: U2OS cells stably expressing EGFP-DFCP1; assay: Omegasome formation, EGFP-DFCP1 puncta by live-cell fluorescent microscopy; assay type: cell-based, human
How it was run: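 U2OS cells stably expressing EGFP-DFCP1 were given vehicle or 100 nM AZD8055, with or without 5 μM test compound, for 2.5 hr. They were imaged live by fluorescence microscopy in the green FITC channel. EGFP-DFCP1 objects per cell were counted in 20–25 cells per condition. Mean ± SEM; two-tailed unpaired t test.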

U2OS cells [3] = assay: Autophagic turnover, BafA1-induced LC3B-II accumulation by immunoblotting; assay type: cell-based, human
U2OS cells [4] = assay: Phagophore formation, endogenous ATG12 immunofluorescence; assay type: cell-based, human
[5] = test system: 327 recombinant human kinases; assay: KinaseProfiler radiometric selectivity profiling, wild-type human kinase panel; assay type: biochemical; details: 326 non-ULK1 kinases; 500 nM SBI-0206965, 40 nM ULK-101, or 15 nM ULK-100
[6] = 5 μM ULK-101 co-treatment with 100 nM AZD8055, 2.5 hr

Compound: CC(C)[C@H](NC(=O)c1cc(-c2cnn3cc(-c4ccc(OCCN5CCCCC5)cc4)cnc23)cs1)C(F)(F)F [ULK-100]
- AMPK inhibition in vitro (AMPK): inhibited

Compound: CN1CCc2cc(Nc3ncc(C4CC4)c(NCCCNC(=O)C4CCC4)n3)ccc2C1 [MRT68921]
- Effect on BafA1-induced LC3-II accumulation [1]: block BafA1-induced LC3-II accumulation

Compound: CNC(=O)c1ccccc1Oc1nc(Nc2cc(OC)c(OC)c(OC)c2)ncc1Br [SBI-0206965]
- Effect on Beclin 1 Ser15 phosphorylation in cells (ULK1): reduce Beclin 1 Ser15 phosphorylation

Compound: COc1ccc(-c2ccc3c(N4CCOC[C@@H]4C)nc(N4CCOC[C@@H]4C)nc3n2)cc1CO [AZD8055, reference compound]
- Increase in abundance of DFCP1-positive puncta ([2]; 100 nM AZD8055, 2.5 hr, vs vehicle): over 3 fold
- Increase in BafA1-induced LC3B-II accumulation (U2OS cells [3]; 100 nM AZD8055, within 1 hr): over 2 fold
- ATG12-positive puncta formation (U2OS cells [4]; 100 nM AZD8055, 2.5 hr): distinct ATG12-positive puncta

Compound: O=C(N[C@@H](C1CC1)C(F)(F)F)c1cc(-c2cnn3cc(-c4ccc(F)cc4)cnc23)cs1 [ULK-101]
- AMPK inhibition in vitro (AMPK): spared
- Effect on AZD8055-induced formation of DFCP1-positive structures [2, 6]: completely abrogated
- Effect on AZD8055-induced increase of BafA1-induced LC3B-II accumulation (U2OS cells [3]; 5 μM ULK-101 with 100 nM AZD8055, 3 hr): negated
- Effect on AZD8055-induced ATG12-positive puncta (U2OS cells [4]; [6]): strongly suppressed
- Number of other kinases inhibited at least 75% as well as ULK1 [5]: four
